Results from different studies.
Compare with care: the assays were run in different laboratories.
Cell line: HepG2
Observed: cell growth or viability

SMILES | method | time | IC50
CN(C)c1cc(NC(=O)CNC(C)(C)C)c(O)c2c1C[C@H]1C[C@H]3[C@H](N(C)C)C(O)=C(C(N)=O)C(=O)[C@@]3(O)C(O)=C1C2=O | ATP luminescence | 72 h | > 200 µg/mL
O=C(O)Cc1csc(NC(=O)c2cc3ccccc3[nH]2)n1 | MTT | 24 h | 13.9 µM
COc1ccc(-c2cc(-c3c(OC)cccc3OC)c3c(=O)n(C)c(=O)n(C)c3n2)cc1 | MTT | 48 h | 10.5 µM
CN(C)c1cc(NC(=O)Cc2ccn(C)n2)c(O)c2c1C[C@H]1C[C@H]3[C@H](N(C)C)C(O)=C(C(N)=O)C(=O)[C@@]3(O)C(O)=C1C2=O | ATP luminescence | 72 h | > 200 µg/mL
COc1ccc(-c2cc(-c3c(OC)cccc3OC)c3c(=O)[nH]c(=O)[nH]c3n2)cc1 | MTT | 48 h | 36.5 µM
CCCOc1nc(-c2cccc(O)c2)cc(-c2cc3ccccc3nc2N2CCOCC2)c1C#N | MTT | 72 h | 0.269 µM
COc1ccc(-c2cc(-c3ccccc3Cl)c3c(=O)n(C)c(=O)n(C)c3n2)cc1 | MTT | 48 h | 18.9 µM
C[C@H](CCC(=O)O)[C@H]1CC[C@H]2[C@@H]3CC[C@@H]4C[C@H](O)CC[C@]4(C)[C@H]3CC[C@]12C | MTT | 72 h | 52 µM
COc1ccc2[nH]c(C(=O)Nc3nc(CC(=O)NO)cs3)cc2c1 | MTT | 24 h | 13.3 µM
CN(C)c1cc(NC(=O)Cc2ccccc2)c(O)c2c1C[C@H]1C[C@H]3[C@H](N(C)C)C(O)=C(C(N)=O)C(=O)[C@@]3(O)C(O)=C1C2=O | ATP luminescence | 72 h | 63.7 µg/mL
Nc1n[nH]c2nc(-c3cccc(O)c3)cc(-c3cc4cc(Cl)ccc4nc3N3CCOCC3)c12 | MTT | 72 h | 0.0907 µM
COc1cccc2c1C(=O)c1c(O)c3c(c(O)c1C2=O)C[C@@](O)(C(=O)CO)C[C@@H]3O[C@H]1C[C@H](N)[C@H](O)[C@H](C)O1 | MTT | 72 h | 0.355 µM
COc1ccc(C2CC(c3ccc(Nc4nnc(-c5ccc(Cl)cc5)c5ccccc45)cc3)=NN2)cc1 (stereo not drawn) | MTT | 72 h | 0.19 µM
CN(C)c1cc(NC(=O)Cc2cnccn2)c(O)c2c1C[C@H]1C[C@H]3[C@H](N(C)C)C(O)=C(C(N)=O)C(=O)[C@@]3(O)C(O)=C1C2=O | ATP luminescence | 72 h | > 200 µg/mL
COc1ccc(-c2cc(-c3cc(OC)ccc3OC)c3c(=O)n(C)c(=O)n(C)c3n2)cc1 | MTT | 48 h | 16.4 µM
